Activity, IC90 and TC90 data for six compounds are collected here from ChEMBL document CHEMBL1147363, “Inhibitory effect of carnosic acid on HIV-1 protease in cell-free assays [corrected]” (J Nat Prod, 1993).

One series deals with T1, Cathepsin D (Bos taurus) (UniProt P80209).
T1 sequence (whole entry): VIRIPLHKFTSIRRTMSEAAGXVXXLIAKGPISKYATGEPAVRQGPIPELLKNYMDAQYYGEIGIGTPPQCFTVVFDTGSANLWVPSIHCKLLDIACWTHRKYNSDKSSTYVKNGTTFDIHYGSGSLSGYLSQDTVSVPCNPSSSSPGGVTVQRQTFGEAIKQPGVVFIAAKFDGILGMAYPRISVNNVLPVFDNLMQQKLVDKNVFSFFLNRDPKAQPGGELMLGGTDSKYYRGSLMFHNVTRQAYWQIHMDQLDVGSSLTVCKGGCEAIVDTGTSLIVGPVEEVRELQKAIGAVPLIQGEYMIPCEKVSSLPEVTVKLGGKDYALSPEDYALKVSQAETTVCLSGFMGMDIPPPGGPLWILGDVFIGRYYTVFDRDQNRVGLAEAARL
In words: Inhibition of bovine spleen cathepsin D up to 10 ug/ml. The essentials: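 Cathepsin D purified from bovine spleen, 40 nM final. Compound (DMSO stock diluted in 0.1 M Na acetate pH 3.5) preincubated with enzyme 10 min. 2% hemoglobin substrate added, 10 min at 37°. Stopped with 0.33 M trichloroacetic acid. Soluble products treated with NaOH and Folin-Ciocalteu reagent; absorbance read at 750 nm. Tested up to 10 μg/ml.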

Series [1] deals with Protease (Human immunodeficiency virus 1) (UniProt Q9YQ12). In words: Inhibition of HIV1 recombinant protease expressed in Escherichia coli BL21 (DE3) cells by SDS-PAGE.
Another series is filed under the species Sus scrofa. In words: Inhibition of pig pepsin up to 10 ug/ml. The gist of the method:
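Porcine pepsin, 40 nM final. Compound stock diluted in 0.01 M HCl and preincubated with enzyme 10 min at room temperature. 2% hemoglobin substrate (pH 1.8) added, 10 min at 37°. Stopped with 0.33 M TCA; activity by modified Anson hemoglobin method. Tested up to 10 μg/ml.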

Another series relates to H9. In words: Cytotoxicity against human H9 cells after 3 or 5 days by XTT assay. The series is classed as cell-based. The note with it: h9, 120 h. The gist of the method: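 Cells seeded at 1×10^5 per well with graded compound concentrations and grown at 36° for 3 or 5 days depending on cell type. XTT (1 mg/ml, with 0.025 mM phenazine methosulfate) added, 1 h at 36°, OD450 read. TC90 is the concentration giving 90% reduction in viable cells.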
Background: Tetrazolium dyes change colour on reduction, which living cells bring about.

Series [2] has as its system Human immunodeficiency virus 1. In words: Antiviral activity against HIV1 replication infected in human MT2 cells assessed as reduction in plaque formation after 3 days by MTT assay. The series is classed as functional. The note with it: Human immunodeficiency virus 1, MT2, 72 h. The essentials:
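MT-2 cells pretreated 30 min at room temperature with compound (DMSO stock diluted in RPMI), infected with HIV-1 (3b or rf) 1 h at 36°, washed, then grown 3 days in compound-containing RPMI. Progeny titre measured by plaque assay on poly-L-lysine-coated MT-2 monolayers under agarose overlays, stained with MTT. Activity expressed as percent reduction in titre versus untreated virus; IC90 reported.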

SMILES strings stand for the structures. Values after ≈ are worked out from the molar mass of the structure shown. Active and inactive are the calls of the source. The rule behind the calls is not given here.

Sequence of Protease (Human immunodeficiency virus 1) (Q9YQ12 as listed by the source): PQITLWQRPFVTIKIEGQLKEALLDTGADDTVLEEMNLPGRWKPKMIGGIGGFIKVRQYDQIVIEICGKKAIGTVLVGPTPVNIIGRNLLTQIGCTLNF

Broadly, the IC90 is the concentration needed for an effect of 90%. `CC(C)c1cc2c(c(O)c1O)[C@@]13CCCC(C)(C)[C@@H]1[C@H](OC3=O)[C@H]2O`: the outcome on Cathepsin D (Bos taurus) and in the series filed under Sus scrofa was inactive. Also, in series [1], the IC90 was 0.6 µg/mL.
In the case of `COc1c(C(C)C)cc2c(c1OC)[C@@]13CCCC(C)(C)[C@@H]1C[C@@H]2OC3=O`, the outcome on Cathepsin D (Bos taurus) and in the series filed under Sus scrofa was inactive. Also, the IC90 in series [1] is over 10 µg/mL.
In the case of `CO[C@H]1c2cc(C(C)C)c(O)c(O)c2[C@@]23CCCC(C)(C)[C@@H]2[C@@H]1OC3=O`, the result on Cathepsin D (Bos taurus) and in the series filed under Sus scrofa was inactive. Further, the concentration for an effect of 90% (IC90) in series [1] was found to be 1.5 µg/mL.
In the case of `CCO[C@H]1c2cc(C(C)C)c(O)c(O)c2[C@@]23CCCC(C)(C)[C@@H]2[C@@H]1OC3=O`, the outcome at Cathepsin D (Bos taurus) and in the series filed under Sus scrofa was inactive. Also, in series [1], the concentration for an effect of 90% (IC90) was 1.7 µg/mL.
Take `CC(C)c1cc2c(c(O)c1O)[C@@]1(C(=O)O)CCCC(C)(C)[C@@H]1CC2` [CARNOSIC ACID]: the TC90 in the series with H9 worked out at 0.36 µg/mL (≈ 1.08 µM). The figures for the concentration for an effect of 90% (IC90) in series [2] and in series [1] were 0.32 µg/mL (≈ 0.963 µM) and 0.08 µg/mL, respectively. In addition, the outcome on Cathepsin D (Bos taurus) and in the series filed under Sus scrofa was inactive.
Consider `CC(C)c1cc2c(c(O)c1O)[C@@]13CCCC(C)(C)[C@@H]1C[C@@H]2OC3=O`, for which the outcome at Cathepsin D (Bos taurus) and in the series filed under Sus scrofa was inactive. The 90% effect concentration (IC90) in series [1] was over 10 µg/mL.
